We go through 55 sequences from the array DNA melting data of Ke et al. (doi:10.1101/2024.01.08.574731).

A short description of series [1]: melting temperature; fluorescence melt of hairpins on a sequencing array, two-state fit, raised by 9.35 °C to match UV melts. Particulars: sodium 0.088 M. In outline:
(§1)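 Folding enthalpy and melting temperature were estimated with bootstrapped two-state fits and combined across four replicates by inverse-variance weighting, with fitted temperatures raised by 9.35 °C to match UV melts. The data were Cy3 fluorescence of library hairpins, with annealed Cy3 and quencher oligos, on a sequenced MiSeq flow cell in 50 mM Na-HEPES pH 8.0, 25 mM NaCl, imaged in 2.5 °C steps up to 60 °C and normalised to pre-quench Cy3 and control constructs.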

Series [2] can be described thus: folding enthalpy; higher = less favourable; fluorescence melt of hairpins on a sequencing array, two-state fit. As to conditions: sodium 0.088 M. In outline:
as §1

As for GATCTATGAGTAGATC ((((((....)))))), the Tm in series [1] was 45.5 °C. In series [2], the folding enthalpy was -40.3 kcal/mol.
In the same order, the values of GCCCAGCGAAAGCTGAGC ((.((((....)))).)) are 63.3 °C and -15.2 kcal/mol.
In the same order, the values of GATCCCGGGGGGATC ((((((...)))))) are 61.6 °C and -35.4 kcal/mol.
With GGAATGGGAAACTATTCC (((((.(....).))))), the Tm in series [1] amounted to 42.3 °C. Besides, the folding enthalpy in series [2] is -25.9 kcal/mol.
The corresponding values for GCACACGAAAGTGTTTGC ((((((....)))..))) are 39.6 °C and -13.7 kcal/mol.
The corresponding values for GTACGCGAAAGCGTTTAC ((((((....)))..))) are 29.1 °C and -7.31 kcal/mol.
As to GAGCCGGGAAACCGGTTC ((.((((....)))).)), the Tm in series [1] worked out at 55 °C. In series [2], the folding enthalpy is -34.5 kcal/mol.
For GCGTGCGAAAGCACACGC ((((((....)))..))), the Tm in series [1] was 64.5 °C. Besides, the folding enthalpy in series [2] is -15 kcal/mol.
As to GTATGCACGAAAGTGTAC (((..(((....)))))), in series [1], the Tm is 31.1 °C. In series [2], the folding enthalpy was -9.37 kcal/mol.
Regarding GATCTTTCCTAAGATC ((((((....)))))), in series [1], the Tm was 45.1 °C. For the same sequence, in series [2], the folding enthalpy was -34.2 kcal/mol.
GCTGTGGGAAACCACGGC ((.((((....)))).)): the Tm in series [1] worked out at 58.8 °C. Besides, the folding enthalpy in series [2] was -36.2 kcal/mol.
Consider ATATCGAAAGATAT (((((....))))), for which, in series [1], the Tm stood at 42.2 °C. For the same sequence, the folding enthalpy in series [2] is -15.8 kcal/mol.
The corresponding values for GCCGCAACGAAAGTTGGC (((..(((....)))))) are 48 °C and -11.2 kcal/mol.
In the same order, the values of GTGGTACCGAAAGGTCAC (((..(((....)))))) are 38.4 °C and -18.4 kcal/mol.
In the same order, the values of GATCCATTTCTGGATC ((((((....)))))) are 51 °C and -34.3 kcal/mol.
Regarding TCAGAGAAATCTGA (((((....))))), the Tm in series [1] was found to be 27.6 °C. Besides, the folding enthalpy in series [2] was -9.32 kcal/mol.
The corresponding values for GTTGTCGGAAACGGTAAC (((..((....))..))) are 33.1 °C and -21.9 kcal/mol.
As for GCATCCGAAAGGATTGC ((((((....))).))), the Tm in series [1] is 53.8 °C. In addition, in series [2], the folding enthalpy is -16.6 kcal/mol.
The corresponding values for GACAGACGAAAGTCCGTC (((.(((....))).))) are 47.5 °C and -26 kcal/mol.
In the same order, the values of GTAAGAACGAAAGTTTAC (((..(((....)))))) are 24.3 °C and -8.19 kcal/mol.
In the same order, the values of GAGGTTGGAAACAACCCC (.(((((....))))).) are 40.5 °C and -13.2 kcal/mol.
In the case of GCAATGCGAAAGCATGGC ((.((((....)))).)), the Tm in series [1] was found to be 65.2 °C. Further, the folding enthalpy in series [2] was -34 kcal/mol.
As for GTTGAGGGAAACCTCAAC (((((((....))))))), the Tm in series [1] amounted to 59.8 °C. The folding enthalpy in series [2] was -42.2 kcal/mol.
For the sequence GATCCGATCCCGGATC ((((((....)))))), the Tm in series [1] is 55.6 °C. Further, the folding enthalpy in series [2] was -38.9 kcal/mol.
In the same order, the values of GAGGCCGAAAGGCGACTC ((((((....)))..))) are 44.7 °C and -12.7 kcal/mol.
In the same order, the values of GTGAATGGAAACGTTCAC (((((.(....).))))) are 47.1 °C and -39.7 kcal/mol.
In the same order, the values of GATCATGATGATGATC ((((((....)))))) are 47.5 °C and -32.3 kcal/mol.
As for GACATAACGAAAGTTGTC (((..(((....)))))), the Tm in series [1] was 37.4 °C. The folding enthalpy in series [2] was -25 kcal/mol.
The corresponding values for GCCGGAGGAAACTCTGGC (((.(((....))).))) are 54.8 °C and -34.6 kcal/mol.
As for GCCGAGCGAAAGCGCAGC ((.(.((....)).).)), the Tm in series [1] came out at 49.4 °C. The folding enthalpy in series [2] was -14.4 kcal/mol.
The corresponding values for GCCGGCGAAAGCCTAGGC ((((((....)))..))) are 60.1 °C and -24.5 kcal/mol.
In the same order, the values of GTTGACACGAAAGTGAAC (((..(((....)))))) are 34.1 °C and -14.2 kcal/mol.
The corresponding values for GTGGATCGAAAGATGCAC (((.(((....))).))) are 55.9 °C and -45.9 kcal/mol.
In the case of GGTGACCGAAAGGTAACC (((.(((....))).))), the Tm in series [1] turned out to be 57.1 °C. Also, in series [2], the folding enthalpy was -41.1 kcal/mol.
For the sequence GTCAACGAAAGTTTAGAC ((((((....)))..))), in series [1], the Tm was determined as 31.3 °C. Also, the folding enthalpy in series [2] is -16.1 kcal/mol.
Take GGAGGGGCGAAAGCCTCC (((..(((....)))))): the Tm in series [1] worked out at 44.8 °C. In addition, the folding enthalpy in series [2] was -13.4 kcal/mol.
The corresponding values for GCGTTTGGAAACAAGTGC ((..(((....)))..)) are 31.4 °C and -15.8 kcal/mol.
The corresponding values for GCATGGGGAAACTCATGC (((((.(....).))))) are 51.9 °C and -40.3 kcal/mol.
In the same order, the values of GATCACAGCCGTGATC ((((((....)))))) are 57.8 °C and -44.6 kcal/mol.
Consider GCTCAGCGAAAGCAGCGC ((.(.((....)).).)), for which the Tm in series [1] is 49.4 °C. Also, the folding enthalpy in series [2] was -18 kcal/mol.
For GTACCGCGAAAGCGCTAC (((.(((....))).))), the Tm in series [1] came to 35.9 °C. Also, the folding enthalpy in series [2] is -12.2 kcal/mol.
The corresponding values for GCTACCGGAAACGGCAAC (.(.(((....))).).) are 18.5 °C and -8.04 kcal/mol.
In the same order, the values of GTCAGTCGAAAGACGAC (((.(((....)))))) are 53.1 °C and -32 kcal/mol.
In the case of GCCTTACCGAAAGGTGGC (((..(((....)))))), the Tm in series [1] came out at 48.8 °C. For the same sequence, the folding enthalpy in series [2] was -23.6 kcal/mol.
For the sequence GCTAGCGGAAACGTTGGC ((.(.((....)).).)), the Tm in series [1] was determined as 39.6 °C. Besides, the folding enthalpy in series [2] is -24.6 kcal/mol.
The corresponding values for GTAACGTCGAAAGACTAC (((..(((....)))))) are 28.7 °C and -11.2 kcal/mol.
In the same order, the values of GCAAACGAAAGTTGTTGC ((((((....)))..))) are 32.9 °C and -22.5 kcal/mol.
The corresponding values for GTGCTGCGAAAGCACAC (((.(((....)))))) are 55.3 °C and -19.4 kcal/mol.
For GGGTTCGAAAGAACTCCC ((((((....)))..))), the Tm in series [1] was found to be 46.5 °C. Also, the folding enthalpy in series [2] was -13.5 kcal/mol.
In the same order, the values of GCAGTGCGAAAGCGGTGC (((..((....))..))) are 63.9 °C and -39.5 kcal/mol.
The corresponding values for GCGACACGAAAGTGCGC (((.(((....)))))) are 63.9 °C and -22.7 kcal/mol.
The corresponding values for GACAGAGGAAACTTTGTC ((((.((....)).)))) are 36.7 °C and -25.3 kcal/mol.
Regarding GTTGGACCGAAAGGTAAC (((..(((....)))))), in series [1], the Tm worked out at 35.8 °C. In addition, in series [2], the folding enthalpy is -20 kcal/mol.
The corresponding values for GTCCATGGAAACATAGAC (((.(((....))).))) are 30.1 °C and -17.3 kcal/mol.
In the same order, the values of GTCCGCACGAAAGTGGAC (((..(((....)))))) are 47.1 °C and -19.6 kcal/mol.
